Data: ChEMBL document CHEMBL1909525, “Synthesis and anticonvulsant activity of novel 2,6-diketopiperazine derivatives. Part 1: perhydropyrrole[1,2-a]pyrazines” (Eur J Med Chem, 2011)
Activity calls are given as the source filed them. The calls are words filed in the database; no cut-off is given here.

Tests used:
Mus musculus [1] = experiment: Neurotoxicity in albino Carworth Farms No.1 mouse assessed as motor impairment at 30 mg/kg, ip after 0.5 hrs by rotarod test; assay type: toxicity, organism-based; design: dose 30 mg/kg, route intraperitoneal; settings: in vivo
Summary of the method: (§1)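 Rotorod neurotoxicity in mice at 6 r.p.m. Compound given i.p. (30, 100, 300 mg/kg) in 0.5% methylcellulose; tested at 30 min and 4 h. Impairment is inability to keep equilibrium on the rod for a given time; scored as impaired/tested.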

Mus musculus [2] = experiment: Neurotoxicity in albino Carworth Farms No.1 mouse assessed as motor impairment at 100 mg/kg, ip after 0.5 hrs by rotarod test; assay type: toxicity, organism-based; design: dose 100 mg/kg, route intraperitoneal; settings: in vivo; summary of the method: as §1
Mus musculus [3] = experiment: Neurotoxicity in albino Carworth Farms No.1 mouse assessed as motor impairment at 300 mg/kg, ip after 0.5 hrs by rotarod test; assay type: toxicity, organism-based; design: dose 300 mg/kg, route intraperitoneal; settings: in vivo; summary of the method: as §1
Mus musculus [4] = experiment: Anticonvulsant activity in albino Carworth Farms No.1 mouse assessed as protection against subcutaneous metrazol-induced seizure at 30 mg/kg, ip after 0.5 hrs; assay type: functional, organism-based; design: dose 30 mg/kg
Summary of the method: (§2)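 Mouse scMET test. Compound given i.p. (30, 100 or 300 mg/kg) in 0.5% methylcellulose. Pentylenetetrazole 85 mg/kg (CD97) given s.c. at 0.5 or 4 h, then mice observed for 30 min. Protection is absence of clonic spasms; scored as protected/tested.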

Mus musculus [5] = experiment: Anticonvulsant activity in albino Carworth Farms No.1 mouse assessed as protection against subcutaneous metrazol-induced seizure at 30 mg/kg, ip after 4 hrs; assay type: functional, organism-based; design: dose 30 mg/kg; summary of the method: as §2
Mus musculus [6] = experiment: Anticonvulsant activity in albino Carworth Farms No.1 mouse assessed as protection against subcutaneous metrazol-induced seizure at 100 mg/kg, ip after 0.5 hrs; assay type: functional, organism-based; design: dose 100 mg/kg; summary of the method: as §2
Mus musculus [7] = experiment: Anticonvulsant activity in albino Carworth Farms No.1 mouse assessed as protection against subcutaneous metrazol-induced seizure at 100 mg/kg, ip after 4 hrs; assay type: functional, organism-based; design: dose 100 mg/kg; summary of the method: as §2
Mus musculus [8] = experiment: Anticonvulsant activity in albino Carworth Farms No.1 mouse assessed as protection against subcutaneous metrazol-induced seizure at 300 mg/kg, ip after 0.5 hrs; assay type: functional, organism-based; design: dose 300 mg/kg; summary of the method: as §2
Mus musculus [9] = experiment: Anticonvulsant activity in albino Carworth Farms No.1 mouse assessed as protection against subcutaneous metrazol-induced seizure at 300 mg/kg, ip after 4 hrs; assay type: functional, organism-based; design: dose 300 mg/kg; summary of the method: as §2
Mus musculus [10] = experiment: Anticonvulsant activity in albino Carworth Farms No.1 mouse assessed as protection against maximal electroshock-induced seizure at 30 mg/kg, ip after 0.5 hrs; assay type: functional, organism-based; design: dose 30 mg/kg
Summary of the method: (§3)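 Mouse MES test with compound given i.p. (30, 100 or 300 mg/kg) in 0.5% methylcellulose; tested at 0.5 and 4 h. Corneal stimulus of 50 mA at 60 Hz for 0.2 s, electrodes primed with 0.5% butacaine in 0.9% NaCl. Protection is abolition of hindlimb tonic extension; scored as protected/tested.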

Mus musculus [11] = experiment: Anticonvulsant activity in albino Carworth Farms No.1 mouse assessed as protection against maximal electroshock-induced seizure at 30 mg/kg, ip after 4 hrs; assay type: functional, organism-based; design: dose 30 mg/kg; summary of the method: as §3
Mus musculus [12] = experiment: Anticonvulsant activity in albino Carworth Farms No.1 mouse assessed as protection against maximal electroshock-induced seizure at 100 mg/kg, ip after 0.5 hrs; assay type: functional, organism-based; design: dose 100 mg/kg; summary of the method: as §3
Mus musculus [13] = experiment: Anticonvulsant activity in albino Carworth Farms No.1 mouse assessed as protection against maximal electroshock-induced seizure at 100 mg/kg, ip after 4 hrs; assay type: functional, organism-based; design: dose 100 mg/kg; summary of the method: as §3
Mus musculus [14] = experiment: Anticonvulsant activity in albino Carworth Farms No.1 mouse assessed as protection against maximal electroshock-induced seizure at 300 mg/kg, ip after 0.5 hrs; assay type: functional, organism-based; design: dose 300 mg/kg; summary of the method: as §3
Mus musculus [15] = experiment: Anticonvulsant activity in albino Carworth Farms No.1 mouse assessed as protection against maximal electroshock-induced seizure at 300 mg/kg, ip after 4 hrs; assay type: functional, organism-based; design: dose 300 mg/kg; summary of the method: as §3
Mus musculus [16] = experiment: Neurotoxicity in albino Carworth Farms No.1 mouse assessed as motor impairment at 30 mg/kg, ip after 4 hrs by rotarod test; assay type: toxicity, organism-based; design: dose 30 mg/kg, route intraperitoneal; settings: in vivo; summary of the method: as §1
Mus musculus [17] = experiment: Neurotoxicity in albino Carworth Farms No.1 mouse assessed as motor impairment at 300 mg/kg, ip after 4 hrs by rotarod test; assay type: toxicity, organism-based; design: dose 300 mg/kg, route intraperitoneal; settings: in vivo; summary of the method: as §1
Mus musculus [18] = experiment: Anticonvulsant activity in ip dosed albino Carworth Farms No.1 mouse assessed as protection against maximal electroshock-induced seizure after 0.25 hrs; assay type: functional; settings: albino Carworth Farms No.1, ip
Summary of the method: (§4)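 Mouse quantification at the time of peak effect, compound given i.p. in 0.5% methylcellulose. Groups of at least eight mice received varied doses until at least two points fell between 100 and 0% response. ED50 (MES, scMET) and TD50 (rotorod) with 95% CI by probit analysis (Finney). PI = TD50/ED50 MES.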

Mus musculus [19] = experiment: Anticonvulsant activity in ip dosed albino Carworth Farms No.1 mouse assessed as protection against subcutaneous metrazol-induced seizure after 0.25 hrs; assay type: functional; settings: albino Carworth Farms No.1, 0.25 h; summary of the method: as §4
Mus musculus [20] = species on record: Mus musculus; experiment: Protective index, ratio of TD50 for albino Carworth Farms No.1 mouse to ED50 for albino Carworth Farms No.1 mouse by maximal electroshock-induced seizure test; assay type: functional
Summary of the method: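 Mouse quantification at the time of peak effect, compound given i.p. in 0.5% methylcellulose. Groups of at least eight mice received varied doses until at least two points fell between 100 and 0% response. PI = TD50/ED50 MES.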

Mus musculus [21] = experiment: Anticonvulsant activity in ip dosed albino Carworth Farms No.1 mouse assessed as time needs to show peak effect for protection against maximal electroshock-induced seizure; assay type: functional
Rattus norvegicus [22] = experiment: Anticonvulsant activity in po dosed albino Sprague-Dawley rat assessed as protection against maximal electroshock-induced seizure after 0.25 hrs; assay type: functional
Summary of the method: (§5)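 Rats dosed orally, compound in 0.5% methylcellulose. MES at 150 mA, 60 Hz, 0.2 s; scMET with pentylenetetrazole 70 mg/kg s.c. plus 30 min observation; rotorod for toxicity.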

Rattus norvegicus [23] = experiment: Anticonvulsant activity in po dosed albino Sprague-Dawley rat assessed as protection against subcutaneous metrazol-induced seizure after 0.25 hrs; assay type: functional; summary of the method: as §5
[24] = Neurotoxicity in po dosed albino Sprague-Dawley rat assessed as motor impairment after 0.25 hrs by rotarod test; assay type: toxicity, organism-based; settings: in vivo; summary of the method: as §5
Rattus norvegicus [25] = species on record: Rattus norvegicus; experiment: Protective index, ratio of TD50 for albino Sprague-Dawley rat to ED50 for albino Sprague-Dawley rat by maximal electroshock-induced seizure test; assay type: functional
Rattus norvegicus [26] = experiment: Anticonvulsant activity in po dosed albino Sprague-Dawley rat assessed as time needs to show peak effect for protection against maximal electroshock-induced seizure after 0.25 hrs; assay type: functional; summary of the method: as §5
Mus musculus [27] = experiment: Anticonvulsant activity in albino Carworth Farms No.1 mouse assessed as protection against electric-current for 3 secs-induced seizure at 100 mg/kg, ip after 2 hrs by 6Hz minimal clonic seizure test; assay type: functional, organism-based; design: dose 100 mg/kg
Summary of the method: (§6)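 6 Hz psychomotor seizure test in mice. Compound given i.p. as a suspension in 0.5% methylcellulose. Corneal stimulation at 32 mA, 0.2-ms monopolar rectangular pulses at 6 Hz for 3 s, from a constant-current device. Tests run 0.25–4 h after dosing. A mouse counted as protected if it resumed normal exploratory behaviour within 10 s; scored as protected/tested.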

Mus musculus [28] = experiment: Anticonvulsant activity in albino Carworth Farms No.1 mouse assessed as protection against electric-current for 3 secs-induced seizure at 100 mg/kg, ip after 0.25 hrs by 6Hz minimal clonic seizure test; assay type: functional, organism-based; design: dose 100 mg/kg; summary of the method: as §6
Mus musculus [29] = experiment: Anticonvulsant activity in albino Carworth Farms No.1 mouse assessed as protection against electric-current for 3 secs-induced seizure at 100 mg/kg, ip after 4 hrs by 6Hz minimal clonic seizure test; assay type: functional, organism-based; design: dose 100 mg/kg; summary of the method: as §6
Mus musculus [30] = experiment: Neurotoxicity in albino Carworth Farms No.1 mouse assessed as motor impairment at 100 mg/kg, ip after 0.25 hrs by rotarod test; assay type: toxicity, organism-based; design: dose 100 mg/kg, route intraperitoneal; settings: in vivo
Summary of the method: (§7)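 Rotorod neurotoxicity in mice (18–25 g) following i.p. dosing of a suspension in 0.5% methylcellulose in water, tested at intervals between 0.25 and 4 h. Impairment was scored as failure to keep equilibrium on a 6 r.p.m. rod, reported as number impaired/number tested.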

Mus musculus [31] = experiment: Neurotoxicity in albino Carworth Farms No.1 mouse assessed as motor impairment at 100 mg/kg, ip after 2 hrs by rotarod test; assay type: toxicity, organism-based; design: dose 100 mg/kg, route intraperitoneal; settings: in vivo; summary of the method: as §7
Mus musculus [32] = experiment: Neurotoxicity in albino Carworth Farms No.1 mouse assessed as motor impairment at 100 mg/kg, ip after 4 hrs by rotarod test; assay type: toxicity, organism-based; design: dose 100 mg/kg, route intraperitoneal; settings: in vivo; summary of the method: as §1
Mus musculus [33] = experiment: Neurotoxicity in albino Carworth Farms No.1 mouse assessed as motor impairment at 100 mg/kg, ip after 1 hr by rotarod test; assay type: toxicity, organism-based; design: dose 100 mg/kg, route intraperitoneal; settings: in vivo; summary of the method: as §7
Mus musculus [34] = experiment: Anticonvulsant activity in albino Carworth Farms No.1 mouse assessed as protection against electric-current for 3 secs-induced seizure at 100 mg/kg, ip after 1 hr by 6Hz minimal clonic seizure test; assay type: functional, organism-based; design: dose 100 mg/kg; summary of the method: as §6

| Compound | Activity (Mus musculus [1]) | Activity (Mus musculus [2]) | Activity (Mus musculus [3]) | Activity (Mus musculus [4]) | Activity (Mus musculus [5]) | Activity (Mus musculus [6]) | Activity (Mus musculus [7]) | Activity (Mus musculus [8]) | Activity (Mus musculus [9]) | Activity (Mus musculus [10]) | Activity (Mus musculus [11]) | Activity (Mus musculus [12]) | Activity (Mus musculus [13]) | Activity (Mus musculus [14]) | Activity (Mus musculus [15]) | Activity (Mus musculus [16]) | Activity (Mus musculus [17]) | also measured |
| --- | --- | --- | --- | --- | --- | --- | --- | --- | --- | --- | --- | --- | --- | --- | --- | --- | --- | --- |
| Cl.O=C1[C@H](c2ccccc2)N2CCC[C@H]2C(=O)N1Cc1ccccc1 | Non-toxic | Non-toxic | Non-toxic | inactive | inactive | inactive | inactive | inactive | inactive | inactive | inactive | inactive | inactive | Active | inactive | Non-toxic | Non-toxic | – |
| O=C1CN2CCC[C@H]2C(=O)N1 | Non-toxic | Non-toxic | Non-toxic | inactive | inactive | inactive | inactive | inactive | inactive | inactive | inactive | inactive | inactive | inactive | inactive | Non-toxic | Non-toxic | – |
| O=C1NC(=O)C(c2ccccc2)(c2ccccc2)N1 [PHENYTOIN] | – | – | – | – | – | – | – | – | – | – | – | – | – | – | – | – | – | ED50 (Mus musculus [18]): 5.64 mg/kg; ED50 (Mus musculus [19]): > 50 mg/kg; Ratio TD50/ED50 (Mus musculus [20]): 7.3; Time (Mus musculus [21]): 1 h; ED50 (Rattus norvegicus [22]): 28.1 mg/kg; ED50 (Rattus norvegicus [23]): > 500 mg/kg; TD50 at 0.25 h [24]: > 1000 mg/kg; Ratio TD50/ED50 (Rattus norvegicus [25]): >36.6; Time (Rattus norvegicus [26]): 4 h |
| CN1C(=O)[C@H](c2ccccc2)N2CCC[C@H]2C1=O.Cl | Non-toxic | Non-toxic | Toxic | inactive | inactive | inactive | inactive | Active | inactive | inactive | inactive | inactive | inactive | Active | inactive | Non-toxic | Non-toxic | – |
| O=C1[C@@H]2CCCN2[C@H](c2ccccc2)C(=O)N1CCc1ccccc1 | Non-toxic | Non-toxic | Non-toxic | inactive | inactive | inactive | inactive | inactive | inactive | inactive | inactive | inactive | inactive | inactive | inactive | Non-toxic | Non-toxic | Activity (Mus musculus [27]): inactive; Activity (Mus musculus [28]): inactive; Activity (Mus musculus [29]): inactive; Activity (Mus musculus [30]): Non-toxic; Activity (Mus musculus [31]): Non-toxic; Activity (Mus musculus [32]): Non-toxic; Activity (Mus musculus [33]): Non-toxic; Activity (Mus musculus [34]): inactive |
